Measured values reported in ChEMBL document CHEMBL3352487, “Synthesis, antibacterial activity, and biological evaluation of formyl hydroxyamino derivatives as novel potent peptide deformylase inhibitors against drug-resistant bacteria” (Eur J Med Chem, 2014).
Values after ≈ are worked out from the molar mass of the structure shown.

Assays:
[1] = Mean residence time (0 to t) in Sprague-Dawley rat at 5 mg/kg, iv; type: ADME, organism-based; set-up: dose 5 mg/kg, route intravenous; conditions: in vivo
[2] = test system: Enterococcus faecalis; assay: Antimicrobial activity against Enterococcus faecalis Isolate 1 after 24 hrs by broth microdilution method; type: functional; conditions: Isolate 1, 24 h
Outline: (§1)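 Broth microdilution following NCCLS M7-A4; ATCC strains and clinical isolates from a provincial hospital.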

[3] = test system: Haemophilus influenzae; assay: Antimicrobial activity against Haemophilus influenzae Q1 after 24 hrs by broth microdilution method; type: functional; conditions: Q1, 24 h; outline: as §1
[4] = test system: Staphylococcus aureus; assay: Antimicrobial activity against methicillin-resistant Staphylococcus aureus after 24 hrs by broth microdilution method; type: functional
Outline: (§2)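 Broth microdilution following NCCLS M7-A4, using ATCC strains and clinical isolates from a provincial hospital.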

[5] = Half life in Sprague-Dawley rat at 5 mg/kg, iv; type: ADME, organism-based; set-up: dose 5 mg/kg, route intravenous; conditions: in vivo
[6] = test system: Streptococcus pneumoniae; assay: Antimicrobial activity against Streptococcus pneumoniae ERY2 after 24 hrs by broth microdilution method; type: functional; conditions: ERY2, 24 h; outline: as §1
[7] = Half life in Sprague-Dawley rat at 25 mg/kg, po; type: ADME, organism-based; set-up: dose 25 mg/kg, route oral; conditions: in vivo
[8] = molecular target: T1, hERG (KCNH2) (Homo sapiens, UniProt Q12809); assay: Inhibition of human ERG at 10 uM
[9] = test system: Haemophilus influenzae; assay: Antimicrobial activity against AcrA-deficient Haemophilus influenzae H128 after 24 hrs by broth microdilution method; type: functional; conditions: H128, 24 h; outline: as §1
[10] = test system: Escherichia coli; assay: Antimicrobial activity against Escherichia coli isolate 2 after 24 hrs by broth microdilution method; type: functional; conditions: isolate 2, 24 h; outline: as §1
[11] = test system: Staphylococcus epidermidis; assay: Antimicrobial activity against Staphylococcus epidermidis after 24 hrs by broth microdilution method; type: functional; outline: as §1
[12] = test system: Streptococcus pneumoniae; assay: Antimicrobial activity against Streptococcus pneumoniae N1387 after 24 hrs by broth microdilution method; type: functional; conditions: N1387, 24 h; outline: as §1
[13] = AUC (0 to infinity) in Sprague-Dawley rat at 25 mg/kg, po; type: ADME, organism-based; set-up: dose 25 mg/kg, route oral, time infinity; conditions: plasma
[14] = test system: Staphylococcus aureus; assay: Antimicrobial activity against Staphylococcus aureus after 24 hrs by broth microdilution method; type: functional; outline: as §1
[15] = AUC (0 to t) in Sprague-Dawley rat at 25 mg/kg, po; type: ADME, organism-based; set-up: dose 25 mg/kg, route oral; conditions: plasma
[16] = test system: Escherichia coli; assay: Antimicrobial activity against Escherichia coli isolate 1 after 24 hrs by broth microdilution method; type: functional; conditions: isolate 1, 24 h; outline: as §1
[17] = Tmax in Sprague-Dawley rat at 25 mg/kg, po; type: ADME, organism-based; set-up: dose 25 mg/kg, route oral; conditions: in vivo
[18] = Mean residence time (0 to t) in Sprague-Dawley rat at 25 mg/kg, po; type: ADME, organism-based; set-up: dose 25 mg/kg, route oral; conditions: in vivo
[19] = Clearance in Sprague-Dawley rat at 5 mg/kg, iv; type: ADME, organism-based; set-up: dose 5 mg/kg, route intravenous; conditions: in vivo
[20] = molecular target: T1, hERG (KCNH2); assay: Inhibition of human ERG at 1 uM
[21] = AUC (0 to infinity) in Sprague-Dawley rat at 5 mg/kg, iv; type: ADME, organism-based; set-up: time infinity, dose 5 mg/kg, route intravenous; conditions: plasma
[22] = test system: Staphylococcus aureus; assay: Antimicrobial activity against Staphylococcus aureus OXFORD after 24 hrs by broth microdilution method; type: functional; outline: as §2
[23] = test system: Staphylococcus aureus; assay: Antimicrobial activity against Staphylococcus aureus WCUH29 after 24 hrs by broth microdilution method; type: functional; conditions: WCUH29, 24 h; outline: as §1
[24] = Cmax in Sprague-Dawley rat at 25 mg/kg, po; type: ADME, organism-based; set-up: dose 25 mg/kg, route oral; conditions: in vivo
[25] = Fraction unbound in CD1 mouse plasma at 2 uM by equilibrium dialysis; type: ADME, cell-free
Outline: (§3)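 Pooled CD-1 mouse plasma spiked to 2 µM final, equilibrium dialysis in triplicate against 100 mM PBS pH 7.4, 4 h at 37 °C with rotation; matrix-matched samples acetonitrile-precipitated, LC-MS/MS with internal standards. Unbound = free/total ×100; recovery = (free+total)/pre-dialysis ×100.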

[26] = test system: Haemophilus influenzae; assay: Antimicrobial activity against Haemophilus influenzae H128 after 24 hrs by broth microdilution method; type: functional; conditions: H128, 24 h; outline: as §1
[27] = test system: Streptococcus pneumoniae; assay: Antimicrobial activity against Streptococcus pneumoniae 1629 after 24 hrs by broth microdilution method; type: functional; conditions: Streptococcus pneumoniae, 1629, 24 h; outline: as §1
[28] = test system: Escherichia coli; assay: Antimicrobial activity against Escherichia coli isolate 3 after 24 hrs by broth microdilution method; type: functional; conditions: isolate 3, 24 h; outline: as §1
[29] = test system: Moraxella catarrhalis; assay: Antimicrobial activity against Moraxella catarrhalis 1502 after 24 hrs by broth microdilution method; type: functional; conditions: Moraxella catarrhalis, 1502, 24 h; outline: as §1
[30] = test system: Streptococcus pyogenes; assay: Antimicrobial activity against Streptococcus pyogenes 1308007P after 24 hrs by broth microdilution method; type: functional; outline: as §1
[31] = test system: Staphylococcus aureus; assay: Antimicrobial activity against Staphylococcus aureus ATCC 33591 in septicemia mouse model assessed as mortality of host at 5 mg/kg administered intragastrically measured after 14 days relative to control; type: functional; conditions: ATCC 33591, po, 336 h, route intragastric
Outline: (§4)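 Septicemia model: outbred mice inoculated i.p. with a 90–100% lethal dose (5 × 10^6 CFU/mL) in 0.5 mL brain heart infusion broth with 5% mucin. Drug in 20% DMSO given intragastrically after infection at 5, 10 or 20 mg/kg, 0.1 mL. Six mice per dose; cumulative mortality over 14 days; ED50 derived.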

[32] = Drug recovery in CD1 mouse plasma at 2 uM by equilibrium dialysis; type: ADME, cell-free; conditions: read-out: Drug recovery; outline: as §3
[33] = Volume of distribution at steady state in Sprague-Dawley rat at 5 mg/kg, iv; type: ADME, organism-based; set-up: dose 5 mg/kg, route intravenous; conditions: in vivo, read-out: Vdss
[34] = test system: Staphylococcus aureus; assay: Antimicrobial activity against Staphylococcus aureus ATCC 33591 in septicemia mouse model administered intragastrically measured after 14 days; type: functional; conditions: ATCC 33591, po, 336 h
[35] = test system: Staphylococcus aureus; assay: Antimicrobial activity against Staphylococcus aureus ATCC 33591 in septicemia mouse model assessed as mortality of host at 10 mg/kg administered intragastrically measured after 14 days relative to control; type: functional; conditions: ATCC 33591, po, 336 h, route intragastric; outline: as §4
[36] = Protein binding in CD1 mouse plasma at 2 uM by equilibrium dialysis; type: ADME, cell-free; conditions: read-out: PPB (converted)
[37] = test system: Staphylococcus aureus; assay: Antimicrobial activity against Staphylococcus aureus ATCC 33591 in septicemia mouse model assessed as mortality of host at 20 mg/kg administered intragastrically measured after 14 days relative to control; type: functional; conditions: ATCC 33591, po, 336 h, route intragastric; outline: as §4
[38] = test system: Staphylococcus aureus; assay: Antimicrobial activity against methicillin-susceptible Staphylococcus aureus after 24 hrs by broth microdilution method; type: functional; outline: as §1
[39] = Oral bioavailability in Sprague-Dawley rat at 25 mg/kg; type: ADME, organism-based; conditions: in vivo
[40] = AUC (0 to t) in Sprague-Dawley rat at 5 mg/kg, iv; type: ADME, organism-based; set-up: dose 5 mg/kg, route intravenous; conditions: plasma
[41] = test system: Enterococcus faecium; assay: Antimicrobial activity against Enterococcus faecium X7501 after 24 hrs by broth microdilution method; type: functional; conditions: X7501, 24 h; outline: as §1
[42] = test system: Streptococcus pyogenes; assay: Antimicrobial activity against Streptococcus pyogenes 1307006P after 24 hrs by broth microdilution method; type: functional; outline: as §1

T1 sequence (Q12809 whole entry): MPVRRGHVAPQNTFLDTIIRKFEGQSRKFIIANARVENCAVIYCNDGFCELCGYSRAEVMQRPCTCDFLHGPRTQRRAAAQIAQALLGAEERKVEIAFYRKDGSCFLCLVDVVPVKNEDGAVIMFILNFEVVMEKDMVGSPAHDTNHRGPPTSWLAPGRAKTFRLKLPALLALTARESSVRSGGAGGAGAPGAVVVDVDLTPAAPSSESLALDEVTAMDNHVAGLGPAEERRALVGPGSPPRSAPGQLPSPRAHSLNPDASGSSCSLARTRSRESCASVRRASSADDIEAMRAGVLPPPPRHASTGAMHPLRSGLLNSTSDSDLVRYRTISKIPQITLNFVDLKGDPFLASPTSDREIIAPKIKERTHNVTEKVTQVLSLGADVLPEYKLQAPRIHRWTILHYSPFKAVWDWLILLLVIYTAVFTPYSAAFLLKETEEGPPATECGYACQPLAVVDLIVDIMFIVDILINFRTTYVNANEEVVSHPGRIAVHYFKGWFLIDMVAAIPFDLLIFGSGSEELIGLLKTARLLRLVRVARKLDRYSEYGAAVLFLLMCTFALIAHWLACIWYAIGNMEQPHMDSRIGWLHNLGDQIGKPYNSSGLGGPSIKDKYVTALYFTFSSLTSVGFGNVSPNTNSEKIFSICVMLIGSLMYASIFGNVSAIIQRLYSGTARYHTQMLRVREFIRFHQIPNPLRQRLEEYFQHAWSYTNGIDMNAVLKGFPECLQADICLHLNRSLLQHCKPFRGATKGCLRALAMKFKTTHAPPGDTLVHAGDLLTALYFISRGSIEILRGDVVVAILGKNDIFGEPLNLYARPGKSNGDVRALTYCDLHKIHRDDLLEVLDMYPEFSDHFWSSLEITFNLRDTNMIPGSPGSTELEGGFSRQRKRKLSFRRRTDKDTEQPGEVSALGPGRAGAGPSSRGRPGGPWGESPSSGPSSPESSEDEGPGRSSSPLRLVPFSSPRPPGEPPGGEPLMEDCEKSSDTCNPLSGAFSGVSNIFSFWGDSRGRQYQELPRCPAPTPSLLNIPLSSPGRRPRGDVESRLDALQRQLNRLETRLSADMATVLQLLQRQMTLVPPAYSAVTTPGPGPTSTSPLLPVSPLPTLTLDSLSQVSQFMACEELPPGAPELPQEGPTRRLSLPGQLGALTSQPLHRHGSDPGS

## C=C1C[C@@H](C(=O)Nc2ncc(C)s2)N(C(=O)[C@H](CCCC)CN(O)C=O)C1
[1]
  MRT last: 2.03 h
[2]
  MIC: 4 µg/mL (≈ 10.1 µM)
[3]
  MIC: 4 µg/mL (≈ 10.1 µM)
[4]
  MIC: 0.0312 µg/mL (≈ 0.0791 µM)
[5]
  half-life: 3.21 h
[6]
  MIC: 2 µg/mL (≈ 5.07 µM)
[7]
  half-life: 3.02 h
[8]
  inhibition at 10 µM: -2.98%
[9]
  MIC: ≤ 0.06 µg/mL
[10]
  MIC: 32 µg/mL (≈ 81.1 µM)
[11]
  MIC: 0.0625 µg/mL (≈ 0.158 µM)
[12]
  MIC: 1 µg/mL (≈ 2.53 µM)
[13]
  AUC(0-inf): 58300 ng·h/mL
[14]
  MIC: 0.25 µg/mL (≈ 0.634 µM)
[15]
  AUC(0-t): 58100 ng·h/mL
[16]
  MIC: 64 µg/mL (≈ 162 µM)
[17]
  Tmax: 0.688 h
[18]
  MRT last: 3.41 h
[19]
  clearance: 4.83 mL/min/kg
[20]
  inhibition at 1 µM: -0.35%
[21]
  AUC(0-inf): 19800 ng·h/mL
[22]
  MIC: 0.5 µg/mL (≈ 1.27 µM)
[23]
  MIC: 0.125 µg/mL (≈ 0.317 µM)
[24]
  Cmax: 15700 ng/mL
[25]
  fraction unbound at 2 µM: 0.01
[26]
  MIC: 4 µg/mL (≈ 10.1 µM)
[27]
  MIC: 2 µg/mL (≈ 5.07 µM)
[28]
  MIC: 64 µg/mL (≈ 162 µM)
[29]
  MIC: ≤ 0.06 µg/mL
[30]
  MIC: 2 µg/mL (≈ 5.07 µM)
[31]
  mortality at 5 mg/kg: 83%
[32]
  recovery at 2 µM: 93.7%
[33]
  Vd: 0.571 L/kg
[34]
  ED50: 19.6 mg/kg
[35]
  mortality at 10 mg/kg: 66%
[36]
  fraction unbound at 2 µM: 0.01
[37]
  mortality at 20 mg/kg: 50%
[38]
  MIC: 0.5 µg/mL (≈ 1.27 µM)
[39]
  bioavailability: 58.9%
[40]
  AUC(0-t): 19800 ng·h/mL
[41]
  MIC: 2 µg/mL (≈ 5.07 µM)
[42]
  MIC: 2 µg/mL (≈ 5.07 µM)
